Results as given in ChEMBL document CHEMBL2203171, “The use of small molecule probes to study spatially separated stimulus-induced signaling pathways” (Bioorg Med Chem Lett, 2012).
The source made the active and inactive calls. The rule behind the calls is not given here.

How the values were obtained:
Format in all cases: cell-based
[1] = biological target: Toll-like receptor 2 (Mus musculus) (UniProt Q9QUN7); experiment: Inhibition of MyD88 recruitment to TLR2 in C57BL/6 mouse BMDM cells assessed as inhibition of HKSA-induced IkappaBalpha phosphorylation up to 90 mins by Western blot analysis
Summary of the method: (§1)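 Bone marrow macrophages from C57BL/6 mice, grown in 70% growth medium (DMEM, 10% FBS) plus 30% L929-conditioned medium and given fresh medium 12-14 h before stimulation. Stimuli: IL-1 40 ng/ml, HKSA ~10^8 cfu/ml, pI:pC 50 μg/ml or CpG 10 μg/ml, ± compound at 10 μM (final) added from a 200x DMSO stock. IκBα and p38 profiled by immunoblot. Three independent experiments, quantitated and normalized.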

[2] = biological target: T1, Inhibitor of nuclear factor kappa-B kinase subunit beta (Mus musculus) (UniProt O88351); experiment: Inhibition of IKKbeta in C57BL/6 mouse BMDM cells assessed as inhibition of LPS-induced IkappaBalpha degradation at 50 uM up to 90 mins by Western blot analysis
T1 sequence (whole entry): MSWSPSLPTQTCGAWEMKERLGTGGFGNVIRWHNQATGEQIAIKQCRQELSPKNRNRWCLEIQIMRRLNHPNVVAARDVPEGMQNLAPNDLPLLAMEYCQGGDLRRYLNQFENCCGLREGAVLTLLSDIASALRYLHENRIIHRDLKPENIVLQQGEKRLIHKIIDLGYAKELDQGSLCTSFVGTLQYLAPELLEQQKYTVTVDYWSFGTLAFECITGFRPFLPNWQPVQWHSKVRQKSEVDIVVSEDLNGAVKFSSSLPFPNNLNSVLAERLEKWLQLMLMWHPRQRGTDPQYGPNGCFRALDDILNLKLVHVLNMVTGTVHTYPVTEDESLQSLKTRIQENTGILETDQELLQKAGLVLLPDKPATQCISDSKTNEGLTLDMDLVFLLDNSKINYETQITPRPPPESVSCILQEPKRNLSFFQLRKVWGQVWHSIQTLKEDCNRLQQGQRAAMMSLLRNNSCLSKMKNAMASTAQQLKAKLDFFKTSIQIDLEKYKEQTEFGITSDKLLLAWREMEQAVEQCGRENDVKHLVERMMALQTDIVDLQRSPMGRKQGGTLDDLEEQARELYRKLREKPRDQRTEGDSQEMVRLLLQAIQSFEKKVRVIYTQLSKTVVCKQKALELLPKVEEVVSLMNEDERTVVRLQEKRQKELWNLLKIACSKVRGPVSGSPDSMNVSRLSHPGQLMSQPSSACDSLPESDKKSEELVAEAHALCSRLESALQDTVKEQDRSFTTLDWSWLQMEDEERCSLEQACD

[3] = biological target: T2, Toll-like receptor 9 (Mus musculus) (UniProt Q9EQU3); experiment: Inhibition of MyD88 recruitment to TLR9 in C57BL/6 mouse BMDM cells assessed as inhibition of CpG-induced IkappaBalpha degradation up to 90 mins by Western blot analysis; summary of the method: as §1
T2 sequence (whole entry): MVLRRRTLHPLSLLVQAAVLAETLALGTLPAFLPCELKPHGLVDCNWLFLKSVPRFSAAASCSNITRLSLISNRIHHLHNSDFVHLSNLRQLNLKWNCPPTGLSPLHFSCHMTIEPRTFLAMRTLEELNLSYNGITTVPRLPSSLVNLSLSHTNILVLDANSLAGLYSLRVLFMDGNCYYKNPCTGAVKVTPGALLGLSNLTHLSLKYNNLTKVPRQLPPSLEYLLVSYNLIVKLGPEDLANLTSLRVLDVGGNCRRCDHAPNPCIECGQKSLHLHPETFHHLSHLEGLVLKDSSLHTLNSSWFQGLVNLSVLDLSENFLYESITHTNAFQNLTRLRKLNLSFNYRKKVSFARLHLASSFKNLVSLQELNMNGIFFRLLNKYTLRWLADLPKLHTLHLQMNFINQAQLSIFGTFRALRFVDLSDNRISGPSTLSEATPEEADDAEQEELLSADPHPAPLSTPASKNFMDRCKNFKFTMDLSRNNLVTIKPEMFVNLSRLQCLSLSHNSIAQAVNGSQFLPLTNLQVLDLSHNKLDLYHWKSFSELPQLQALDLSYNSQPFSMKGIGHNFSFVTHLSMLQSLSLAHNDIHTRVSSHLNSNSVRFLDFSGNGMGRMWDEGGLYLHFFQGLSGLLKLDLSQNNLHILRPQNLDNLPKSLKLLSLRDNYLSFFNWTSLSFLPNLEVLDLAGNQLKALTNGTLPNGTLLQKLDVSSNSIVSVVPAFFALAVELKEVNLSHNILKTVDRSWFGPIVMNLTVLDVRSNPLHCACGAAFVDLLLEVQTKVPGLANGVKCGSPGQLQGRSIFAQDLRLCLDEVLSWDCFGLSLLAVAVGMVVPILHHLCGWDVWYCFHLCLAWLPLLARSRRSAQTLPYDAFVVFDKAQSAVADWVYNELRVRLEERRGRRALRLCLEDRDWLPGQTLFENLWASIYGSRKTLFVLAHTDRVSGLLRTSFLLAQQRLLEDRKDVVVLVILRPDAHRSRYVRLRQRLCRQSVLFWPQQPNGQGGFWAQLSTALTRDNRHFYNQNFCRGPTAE

Chain of Toll-like receptor 2 (Mus musculus) (Q9QUN7 whole entry): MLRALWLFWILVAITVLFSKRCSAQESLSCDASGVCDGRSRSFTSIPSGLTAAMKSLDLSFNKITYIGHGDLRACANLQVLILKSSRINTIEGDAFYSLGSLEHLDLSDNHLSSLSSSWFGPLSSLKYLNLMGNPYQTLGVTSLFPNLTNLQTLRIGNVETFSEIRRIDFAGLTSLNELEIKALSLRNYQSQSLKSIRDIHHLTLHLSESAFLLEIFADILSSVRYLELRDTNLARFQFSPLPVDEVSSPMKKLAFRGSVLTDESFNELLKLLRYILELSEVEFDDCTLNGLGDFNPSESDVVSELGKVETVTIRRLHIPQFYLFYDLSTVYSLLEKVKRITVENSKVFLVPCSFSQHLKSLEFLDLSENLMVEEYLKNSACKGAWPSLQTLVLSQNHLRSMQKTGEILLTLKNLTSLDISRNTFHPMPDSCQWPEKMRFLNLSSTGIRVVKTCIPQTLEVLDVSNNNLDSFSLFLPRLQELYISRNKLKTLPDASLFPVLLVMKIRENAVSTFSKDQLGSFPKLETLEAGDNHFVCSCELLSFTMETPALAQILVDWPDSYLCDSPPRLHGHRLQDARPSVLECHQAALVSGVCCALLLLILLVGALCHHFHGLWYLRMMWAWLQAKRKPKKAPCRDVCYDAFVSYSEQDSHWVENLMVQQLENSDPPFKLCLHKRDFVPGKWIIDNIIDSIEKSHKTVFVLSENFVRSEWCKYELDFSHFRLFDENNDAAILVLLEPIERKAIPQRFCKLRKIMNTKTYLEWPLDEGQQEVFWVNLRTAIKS

Row | Compound | inhibition [1] | inhibition (active/not active) [2] | inhibition [3]
1 | O=C(CCCCCN1C(=O)C=CC1=O)Oc1ccc2cc(C(C(=O)NCc3ccccc3)N(C(=O)Cc3ccc4c(c3)OCO4)C3CC3)ccc2c1 (centres undefined) | Active | Active | Active
2 | O=C(CCCCCCCC(=O)ON1C(=O)CCC1=O)Oc1ccc2cc(C(C(=O)NCc3ccccc3)N(C(=O)Cc3ccc4c(c3)OCO4)C3CC3)ccc2c1 (centres undefined) | Active | Active | Active
3 | O=C(CCCCCN1C(=O)CCC1=O)Oc1ccc2cc(C(C(=O)NCc3ccccc3)N(C(=O)Cc3ccc4c(c3)OCO4)C3CC3)ccc2c1 (centres undefined) | Active | inactive | Active
